Data taken from ChEMBL document CHEMBL2396626, “Exploiting drug-resistant enzymes as tools to identify thienopyrimidinone inhibitors of human immunodeficiency virus reverse transcriptase-associated ribonuclease H” (J Med Chem, 2013).
The source made the active and inactive calls. No cut-off for these calls is given here.

Columns and labels:
[1] = molecular target: Human immunodeficiency virus type 1 reverse transcriptase (Human immunodeficiency virus 1, UniProt Q72547); test: Inhibition of RNase H activity of wild type HIV-1 reverse transcriptase using 18 nucleotide 3'-fluorescein-labeled RNA/18 nucleotide 5'-dabsyl-labeled DNA hybrid as substrate after 10 mins by fluorescence spectrometric analysis
[2] = Inhibition of RNase H activity of HIV-1 reverse transcriptase p66/p51 R284A mutant using 18 nucleotide 3'-fluorescein-labeled RNA/18 nucleotide 5'-dabsyl-labeled DNA hybrid as substrate after 10 mins by fluorescence spectrometric analysis; design: species or system Human immunodeficiency virus 1
CEM-SS = test: Cytotoxicity against human CEM-SS cells by XTT assay; format: cell-based
In short: (§1)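 Cytopathic-protection format: HIV-1 RF isolate in human T-cell line CEM-SS, with cell viability read by XTT-based assay.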

[3] = Inhibition of RNase H activity of HIV-1 reverse transcriptase p66/p51 T286A mutant using 18 nucleotide 3'-fluorescein-labeled RNA/18 nucleotide 5'-dabsyl-labeled DNA hybrid as substrate after 10 mins by fluorescence spectrometric analysis; design: species or system Human immunodeficiency virus 1
[4] = Inhibition of RNase H activity of HIV-1 reverse transcriptase p66/p51 C280A mutant using 18 nucleotide 3'-fluorescein-labeled RNA/18 nucleotide 5'-dabsyl-labeled DNA hybrid as substrate after 10 mins by fluorescence spectrometric analysis; design: species or system Human immunodeficiency virus 1
[5] = tested on: Human immunodeficiency virus 1; test: Antiviral activity against Human immunodeficiency virus 1 RF isolate infected in human CEM-SS cells by XTT assay; format: functional, organism-based; in short: as §1
[6] = Inhibition of RNase H activity of HIV-1 reverse transcriptase p66/p51 V276A mutant using 18 nucleotide 3'-fluorescein-labeled RNA/18 nucleotide 5'-dabsyl-labeled DNA hybrid as substrate after 10 mins by fluorescence spectrometric analysis; design: species or system Human immunodeficiency virus 1
[7] = Selectivity ratio of CC50 for human CEM-SS cells to EC50 for Human immunodeficiency virus 1 RF isolate; format: ADME, cell-based
[8] = molecular target: Human immunodeficiency virus type 1 reverse transcriptase (Human immunodeficiency virus 1) (UniProt Q72547); test: Binding affinity to HIV-1 reverse transcriptase p66/p51 assessed as decrease in melting temperature at 10 uM by differential scanning fluorimetric analysis in presence of Mg2+
[9] = molecular target: Human immunodeficiency virus type 1 reverse transcriptase (Human immunodeficiency virus 1) (UniProt Q72547); settings: 500 uM
[10] = tested on: Human immunodeficiency virus type 1 reverse transcriptase (Human immunodeficiency virus 1), Q72547 [Y181C]; test: Inhibition of HIV-1 reverse transcriptase Y181C mutant at 50 uM
[11] = molecular target: Human immunodeficiency virus type 1 integrase (Human immunodeficiency virus 1) (UniProt Q7ZJM1); test: Inhibition of HIV-1 integrase using DNA duplex as substrate at 50 uM preincubated for 10 mins prior to substrate addition measured after 1 hr
[12] = tested on: Human immunodeficiency virus 1; test: Inhibition of HIV-1 DNA-dependent DNA polymerase using DNA duplex as substrate at 50 uM after 15 mins by PAGE relative to control
[13] = tested on: Human immunodeficiency virus type 1 reverse transcriptase (Human immunodeficiency virus 1), Q72547 [K103N]; test: Inhibition of HIV-1 reverse transcriptase K103N mutant at 50 uM
[14] = molecular target: Human immunodeficiency virus type 1 reverse transcriptase (Human immunodeficiency virus 1) (UniProt Q72547); test: Binding affinity to HIV-1 reverse transcriptase p66/p51-RNA/DNA hybrid complex assessed as decrease in melting temperature at 10 uM by differential scanning fluorimetric analysis in presence of Mg2+
[15] = molecular target: Human immunodeficiency virus type 1 reverse transcriptase (Human immunodeficiency virus 1) (UniProt Q72547); test: Inhibition of RNase H activity of HIV-1 reverse transcriptase using 18 nucleotide 3'-fluorescein-labeled RNA/18 nucleotide 5'-dabsyl-labeled DNA hybrid as substrate by Yonetani-Theorell plot analysis in presence of beta-thujaplicinol
In short: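 Yonetani-Theorell: RNase H rates at 250 nM RNA/DNA substrate, fixed enzyme, thienopyrimidinone 0–5 μM against β-thujaplicinol 0, 0.125, 0.25, 0.5, 1 μM; hydrolysis started with substrate, monitored 60 min; V0/Vi plotted and fitted to two-inhibitor equation with interaction term.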

Human immunodeficiency virus type 1 integrase (Human immunodeficiency virus 1), sequence (Q7ZJM1 as listed by the source): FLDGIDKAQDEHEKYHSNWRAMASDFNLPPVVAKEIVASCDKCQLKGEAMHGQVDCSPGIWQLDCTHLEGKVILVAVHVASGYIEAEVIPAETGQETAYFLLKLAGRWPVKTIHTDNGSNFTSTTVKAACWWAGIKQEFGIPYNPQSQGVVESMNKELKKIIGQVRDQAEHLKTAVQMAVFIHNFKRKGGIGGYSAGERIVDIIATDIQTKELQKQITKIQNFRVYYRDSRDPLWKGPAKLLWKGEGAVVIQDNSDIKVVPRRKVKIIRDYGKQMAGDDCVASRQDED

| SMILES | IC50 [1] [nM] | IC50 [2] [nM] | IC50 [3] [nM] | IC50 [4] [nM] | IC50 [6] [nM] | other results |
| --- | --- | --- | --- | --- | --- | --- |
| Cc1sc2nc(-c3cc(C(F)(F)F)cc(C(F)(F)F)c3)[nH]c(=O)c2c1C | > 50000 |  |  |  |  |  |
| Cc1sc2nc(-c3ccc(Cl)c([N+](=O)[O-])c3)[nH]c(=O)c2c1C | 12000 |  |  |  |  |  |
| Cc1sc2nc(-c3ccc(C(=O)O)cc3)[nH]c(=O)c2c1C | 1600 |  |  |  |  |  |
| Cc1sc2nc(-c3cccc(C(F)(F)F)c3)[nH]c(=O)c2c1C | > 50000 |  |  |  |  |  |
| O=c1[nH]c(-c2cccc(O)c2O)nc2sc3c(c12)CCCCC3 | 1800 | 2900 | 3600 | 1600 | 2800 | CC50 (CEM-SS): 9.8 µM; EC50 [5]: 2.7 µM; Ratio CC50/EC50 [7]: 3.6; ΔTm [8]: 0.5 °C |
| CC(C)c1ccc(O)c(=O)c(O)c1 |  |  |  |  |  | ΔTm [9]: 2 °C; ΔTm [8]: 0.5 °C |
| O=C(O)c1ccc(-c2nc3sc4c(c3c(=O)[nH]2)CCCCC4)cc1 | 1900 | 950 | 32000 | > 50000 | 460 |  |
| O=c1[nH]c(-c2ccc(O)cc2)nc2sc3c(c12)CCCCC3 | 3200 | 650 | 6600 | 15800 | 640 |  |
| O=c1[nH]c(-c2ccc(O)c(O)c2)nc2sc3c(c12)CCCC3 | 370 | 920 | 460 | 290 | 410 | inhibition [10]: Active; inhibition [11]: inactive; inhibition [12]: > 60%; inhibition [13]: Active; ΔTm [8]: 0.5 °C |
| Cc1sc2nc(-c3cccnc3)[nH]c(=O)c2c1C | 8300 |  |  |  |  |  |
| COc1cc(-c2nc3sc(C)c(C)c3c(=O)[nH]2)ccc1O | > 50000 |  |  |  |  |  |
| Cc1sc2nc(-c3ccc(C(F)(F)F)cc3)[nH]c(=O)c2c1C | 1300 | 230 | 7500 | > 50000 | 310 |  |
| Cc1sc2nc(-c3ccc([N+](=O)[O-])o3)[nH]c(=O)c2c1C | 16900 |  |  |  |  |  |
| Cc1sc2nc(-c3cc(O)ccc3O)[nH]c(=O)c2c1C | 9300 |  |  |  |  |  |
| COc1ccc(-c2nc3sc(C)c(C)c3c(=O)[nH]2)cc1 | 9100 |  |  |  |  |  |
| O=c1[nH]c(-c2ccc(C(F)(F)F)cc2)nc2sc3c(c12)CCCCC3 | 3100 | 540 | 7200 | 10600 | 530 |  |
| Cc1sc2nc(-c3ccccc3)[nH]c(=O)c2c1C | 11300 |  |  |  |  |  |
| O=c1[nH]c(-c2ccc(O)c(O)c2)nc2sc3c(c12)CCCCC3 | 290 | 550 | 360 | 260 | 370 | CC50 (CEM-SS): 6.8 µM; EC50 [5]: 1.6 µM; inhibition [11]: inactive; ΔTm [14]: 5.9 °C; Ratio CC50/EC50 [7]: 4.3; ΔTm [8]: 0.5 °C; inhibition [15]: Active |
| O=c1[nH]c(-c2cc(O)ccc2O)nc2sc3c(c12)CCCCC3 | 1700 |  |  |  |  |  |
| CCCCc1c(C)sc2nc(-c3ccc(O)c(O)c3)[nH]c(=O)c12 | 420 | 1200 | 1100 | 490 | 910 | CC50 (CEM-SS): 25.4 µM; inhibition [10]: Active; EC50 [5]: 7.9 µM; inhibition [11]: inactive; inhibition [12]: > 60%; inhibition [13]: Active; Ratio CC50/EC50 [7]: 3.2; ΔTm [8]: 0.5 °C |
| COc1ccc(-c2nc3sc(C)c(C)c3c(=O)[nH]2)cc1OC | 12600 |  |  |  |  |  |

| SMILES | IC50 [1] [nM] | IC50 [2] [nM] | IC50 [3] [nM] | IC50 [4] [nM] | IC50 [6] [nM] | other results |
| --- | --- | --- | --- | --- | --- | --- |
| Cc1sc2nc(-c3ccc(O)c(O)c3)[nH]c(=O)c2c1C | 260 | 300 | 280 | 320 | 390 | CC50 (CEM-SS): 8.9 µM; EC50 [5]: 3.8 µM; inhibition [11]: inactive; ΔTm [14]: 5.8 °C; Ratio CC50/EC50 [7]: 2.3; ΔTm [8]: 0.5 °C; inhibition [15]: Active |
| CCCc1c(C)sc2nc(-c3ccc(O)c(O)c3)[nH]c(=O)c12 | 490 | 800 | 570 | 370 | 560 | CC50 (CEM-SS): 11.2 µM; EC50 [5]: 1.9 µM; Ratio CC50/EC50 [7]: 5.9; ΔTm [8]: 0.5 °C |
| Cc1sc2nc(-c3ccc([N+](=O)[O-])cc3)[nH]c(=O)c2c1C |  |  |  |  |  | ΔTm [8]: 0.5 °C |
| O=c1[nH]c(-c2cc(O)cc(O)c2)nc2sc3c(c12)CCCCC3 | 2600 |  |  |  |  |  |
| Cc1sc2nc(-c3cc(O)c(O)cc3O)[nH]c(=O)c2c1C | 1600 |  |  |  |  |  |
| Cc1sc2nc(-c3cccc([N+](=O)[O-])c3)[nH]c(=O)c2c1C | 1500 | 340 |  | > 50000 | 260 |  |
| O=c1[nH]c(-c2ccccc2)nc2sc3c(c12)CCCCC3 | 4100 | 1300 | 27900 | 41400 | 960 |  |
| CCCc1c(CC)sc2nc(-c3ccc(O)c(O)c3)[nH]c(=O)c12 | 590 | 1400 | 820 | 500 | 760 | CC50 (CEM-SS): 33.7 µM; inhibition [10]: Active; EC50 [5]: 9.2 µM; inhibition [11]: inactive; inhibition [12]: > 60%; inhibition [13]: Active; Ratio CC50/EC50 [7]: 3.7; ΔTm [8]: 0.5 °C |
| Cc1sc2nc(-c3ccc(O)c(F)c3)[nH]c(=O)c2c1C | > 50000 |  |  |  |  |  |
| Cc1sc2nc(-c3cc(O)c(O)c(O)c3)[nH]c(=O)c2c1C | 690 |  |  |  |  |  |
| Cc1sc2nc(-c3cc(O)cc(O)c3)[nH]c(=O)c2c1C | 5200 |  |  |  |  |  |
| CCCc1c(C)sc2nc(-c3cccc(O)c3O)[nH]c(=O)c12 | 1700 | 3500 | 5700 | 2900 | 4100 | CC50 (CEM-SS): 12.4 µM; EC50 [5]: 3.1 µM; inhibition [11]: inactive; Ratio CC50/EC50 [7]: 4; ΔTm [8]: 0.5 °C |
| O=c1[nH]c(-c2ccc(O)c(O)c2)nc2sc3c(c12)CCCCCC3 | 260 | 280 | 290 | 230 | 110 | inhibition [10]: Active; inhibition [11]: inactive; inhibition [12]: > 60%; inhibition [13]: Active; ΔTm [8]: 0.5 °C |
| O=c1[nH]c(-c2ccc(O)cc2O)nc2sc3c(c12)CCCCC3 | 9300 |  |  |  |  |  |
| Cc1sc2nc(-c3cc4ccccc4[nH]3)[nH]c(=O)c2c1C | 480 | 120 | 960 | > 50000 | 160 |  |
| O=c1[nH]c(-c2ccc(O)c(O)c2)nc2sc3c(c12)CCC3 | 320 | 470 | 370 | 260 | 210 | inhibition [10]: Active; inhibition [11]: inactive; inhibition [12]: > 60%; inhibition [13]: Active; ΔTm [8]: 0.5 °C |
| Cc1sc2nc(-c3ccccn3)[nH]c(=O)c2c1C | 4200 |  |  |  |  |  |
| Cc1sc2nc(-c3ccc(F)c(F)c3)[nH]c(=O)c2c1C | > 50000 |  |  |  |  |  |
| Cc1sc2nc(-c3cccc(O)c3)[nH]c(=O)c2c1C | > 50000 |  |  |  |  |  |
| Cc1sc2nc(-c3ccc(O)cc3)[nH]c(=O)c2c1C | 790 | 200 | 3700 | > 50000 | 140 |  |
